Where two headings read alike, the source gives them in different places.
Legend:
[1] = Plasma pharmacokinetics of TAK‐020; type: in vivo, human (healthy subjects); conditions: for half-life / Tmax: human, plasma
Procedure, shortened: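 In the MRD part, healthy subjects took oral test compound q.d. (3.75–60 mg) or placebo, with sampling on days 1 and 9. Plasma levels were measured by validated HPLC-MS/MS (LLOQ 0.10 ng/mL). Noncompartmental parameters used actual sampling times, with geometric mean and %CV for Cmax and AUC. Accumulation ratios were based on Cmax and AUC24, plus the LS-mean ratio AUC24 (day 9):AUC∞ (day 1).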

BTK = BTK (Homo sapiens, UniProt Q06187); test: BTK occupancy assay in whole blood cell lysates; type: in vivo
Procedure, shortened: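 Healthy subjects in SRD cohorts 1–4 (6 test compound, 2 placebo per cohort) took a single oral dose (0.1 mg starting dose, given as solution) or placebo while fasted. Unoccupied BTK in whole-blood cell lysates was captured by a biotin-modified covalent probe of the test compound. Occupancy was computed per postdose time up to 96 h as 100 − [100 × (BTK concentration ÷ predose BTK concentration)].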

[2] = test system: FcεRI‐mediated activation of basophils; test: Basophil activation test; type: in vivo, human
[3] = test system: rat collagen‐induced arthritis model; conditions: nonclinical, no reference given; cited from earlier work
[4] = rats, nonclinical, no reference given, cited from earlier work
[5] = dogs, nonclinical, no reference given, cited from earlier work
[6] = nonclinical studies, oral solution; no reference given; cited from earlier work
[7] = rat, most sensitive toxicological species; nonclinical, no reference given; cited from earlier work

BTK, sequence (Q06187 whole entry): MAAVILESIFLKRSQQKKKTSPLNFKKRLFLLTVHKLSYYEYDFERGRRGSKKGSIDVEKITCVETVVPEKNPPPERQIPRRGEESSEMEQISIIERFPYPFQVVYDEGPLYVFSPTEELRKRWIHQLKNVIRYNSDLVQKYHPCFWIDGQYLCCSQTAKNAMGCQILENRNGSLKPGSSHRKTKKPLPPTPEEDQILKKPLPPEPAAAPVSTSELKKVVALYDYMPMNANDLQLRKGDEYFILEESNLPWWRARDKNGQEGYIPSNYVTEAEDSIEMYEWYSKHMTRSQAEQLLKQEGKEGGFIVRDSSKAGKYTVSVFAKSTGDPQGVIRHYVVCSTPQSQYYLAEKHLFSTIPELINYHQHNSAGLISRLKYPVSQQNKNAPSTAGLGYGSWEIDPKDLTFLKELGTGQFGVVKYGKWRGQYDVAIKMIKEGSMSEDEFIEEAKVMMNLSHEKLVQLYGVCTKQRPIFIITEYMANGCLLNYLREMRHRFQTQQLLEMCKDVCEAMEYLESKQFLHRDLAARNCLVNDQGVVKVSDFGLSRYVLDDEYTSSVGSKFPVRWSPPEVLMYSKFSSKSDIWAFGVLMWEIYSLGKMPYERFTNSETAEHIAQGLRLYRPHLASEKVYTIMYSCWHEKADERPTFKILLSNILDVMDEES

C=CC(=O)N1CC[C@H](Oc2nc(-c3n[nH]c(=O)[nH]3)cc3ccccc23)C1 [TAK‐020]
least‐squares means ratio of AUC24 (day 9):AUC∞ (day 1) ([1]; MRD): near unity | accumulation ratio based on AUC24 (Rac(AUC24)), geometric mean ([1]; MRD 3.75 to 60 mg q.d.): near unity | accumulation ratio based on Cmax (Rac(Cmax)), geometric mean ([1]; MRD 3.75 to 60 mg q.d.): near unity | steady‐state systemic exposure (mean dose‐normalized Cmax and AUC24) vs dose ([1]; MRD, days 1 and 9): dose‐proportional manner up to 60 mg | half-life ([1]; oral, 3.75 mg, mean t1/2z, MRD, 3.75‐mg dose, day 1): 2.59 h | half-life ([1]; oral, 3.75 mg, mean t1/2z, MRD, 3.75‐mg dose, day 9 after q.d. dosing): 2.15 h | half-life ([1]; oral, 60 mg, mean t1/2z, MRD, 60‐mg dose, day 1): 6.3 h | half-life ([1]; oral, 60 mg, mean t1/2z, MRD, 60‐mg dose, day 9 after q.d. dosing): 5.46 h | half-life ([1]; oral, half‐life, doses ≥ 2.5 mg (abstract)): 3 to 9 h | half-life ([1]; oral, mean half‐life in plasma, q.d. dosing): 2 to 6 h | Tmax ([1]; oral, median Tmax, MRD 3.75 to 60 mg, after a single dose on day 1): 0.5 to 0.75 h | Tmax ([1]; oral, median Tmax, MRD 3.75 to 60 mg, day 9 after q.d. dosing): 0.75 to 1 h | Tmax ([1]; po, median time to maximum plasma concentration (Tmax), single and multiple doses (abstract)): 0.75 to 1 h | duration of BTK occupancy > 70% (BTK; SRD, 2.5‐mg and 4.4‐mg doses, longest duration investigated): > 96 h | BTK occupancy, maximum and sustained (BTK; SRD, single doses ≥ 2.5 mg (2.5‐mg and 4.4‐mg), blood): > 70% | duration of > 80% BTK occupancy (BTK; single doses of 2.5 and 4.4 mg, postdose): 72 h | BTK occupancy (%) of TAK‐020 binding sites (BTK; single doses of 2.5 and 4.4 mg, up to 72 hours postdose): > 80% | duration of BTK saturation (BTK; single doses ≥2.5 mg): > 24 h | reduction from baseline in the %CD63‐positive basophils ([2]; MRD, day 9 after q.d. administration, doses ≥3.75 mg (3.75 to 60 mg)): > 80% | reduction in the %CD63‐positive basophils sustained throughout the entire dosing interval (predose to 24 hours postdose) ([2]; MRD, ≥ 45‐mg doses, after multiple dosing for 9 days): ≥ 80% | reduction in the %CD63‐positive basophils ([2]; SRD, 0.1‐mg and 0.5‐mg dose groups): essentially no reduction | time to return to baseline basophil activity postdose ([2]; SRD, single doses ≥ 4.4 mg): 36 to 72 h | reduction from baseline of FcεRI‐mediated activation of basophils (%CD63‐positive basophils) ([2]; SRD, single doses ≥ 4.4 mg (4.4–105 mg)): > 80% | median effective dose [3]: 0.31 mg/kg per day | terminal disposition phase elimination half‐life (t1/2z) ([4]; after oral administration): 4.4 to 7.3 h | oral bioavailability [4]: 13.2% | terminal disposition phase elimination half‐life (t1/2z) ([5]; after oral administration): 3.8 to 6.7 h | oral bioavailability [5]: 8.17% | time of peak plasma concentrations postdose [6]: ≤ 2 h | no observed adverse effect level exposure limit (total AUC) [7]: 63 ng·h/mL
